Columns and labels:
[1] = Bland–Altman comparison of plasma and hemaPEN DBS concentrations; assay type: in vivo, human; settings: 15 patients with NSCLC
Outline: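 Paired trough samples came from each patient: a finger-prick hemaPEN DBS, and venous EDTA blood drawn within 10 min that was spun at 2000g for 10 min, with plasma stored at −80°C. Both matrices were quantified by UHPLC-MS/MS, with AZ7550 calibrated using the labelled [¹³C²H₃] standard. Plasma and DBS values were compared by Bland–Altman analysis, with limits of agreement at ±1.96 SD of the mean difference.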

[2] = ref Rood et al, 30; cited from earlier work
[3] = Long-term stability; assay type: in vitro ADME, human; settings: plasma, Long-term (−80 degrees) for 30 d, n = 6
Outline: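 QC samples were stored at −80°C for 30 days before analysis. Plasma (20 µL) with I.S. (30 ng/mL) was precipitated with 150 µL water and 650 µL ACN, vortexed 5 min and centrifuged at 15,000g for 10 min. A hemaPEN DBS spot was extracted in 350 µL ACN with I.S. and centrifuged at 15,000g for 5 min. There were six replicates, 1 µL was injected for UHPLC-MS/MS MRM, and relative error was calculated versus nominal.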

[4] = Freeze–thaw stability; assay type: in vitro ADME, human; settings: DBS, 3 F/T cycles, n = 6
Outline: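 QC samples were kept 8 hours at RT, then put through 3 freeze–thaw cycles: thaw 2 hours at RT, refreeze at −80°C for at least 12 hours. Plasma (20 µL) with I.S. was protein-precipitated with water/ACN and centrifuged 15,000g for 10 min. A DBS spot was extracted in ACN with I.S. and centrifuged 15,000g for 5 min. Six replicates were run on UHPLC-MS/MS, with relative error versus nominal.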

[5] = Freeze–thaw stability; assay type: in vitro ADME, human; settings: plasma, 3 F/T cycles, n = 6
[6] = Long-term stability; assay type: in vitro ADME, human; settings: DBS, Long-term (−80 degrees) for 30 d, n = 6
[7] = tested on: EGFR/T790M; settings: cited from earlier work
[8] = Autosampler; assay type: in vitro ADME, human; settings: plasma, n = 6
[9] = tested on: CYP3A4; settings: preclinical data; cited from earlier work
[10] = Autosampler; assay type: in vitro ADME, human; settings: DBS, n = 6
Outline: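 DBS QC samples were made by filling hemaPEN capillaries from a blood drop onto precut disks and drying 1 hour at RT. Each spot (2.74 μL) was extracted in 350 µL ACN plus I.S. (30 ng/mL), vortexed, centrifuged at 15,000g, then shaken 1 hour at RT. Processed extracts were held in the autosampler at 4°C for 24 hours. Six replicates were read by UHPLC-MS/MS in positive MRM mode, with relative error taken against nominal.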

Mean concentration difference between plasma and hemaPEN DBS (Bland–Altman) [1]: 0.4% | Mean (measured concentration, stability) ([3]; nominal 1 ng/mL (LLOQ)): 1.15 | RE (stability) ([3]; nominal 1 ng/mL (LLOQ)): 15.47% | Mean (measured concentration, stability) ([3]; nominal 3 ng/mL (LQC)): 2.91 | RE (stability) ([3]; nominal 3 ng/mL (LQC)): −2.7% | Mean (measured concentration, stability) ([3]; nominal 30 ng/mL (MQC)): 29.39 | RE (stability) ([3]; nominal 30 ng/mL (MQC)): −2.02% | Mean (measured concentration, stability) ([3]; nominal 270 ng/mL (HQC)): 270.31 | RE (stability) ([3]; nominal 270 ng/mL (HQC)): 0.11% | Mean (measured concentration, stability) ([4]; nominal 1 ng/mL (LLOQ)): 1.06 | RE (stability) ([4]; nominal 1 ng/mL (LLOQ)): 8.95% | Mean (measured concentration, stability) ([4]; nominal 3 ng/mL (LQC)): 3.01 | RE (stability) ([4]; nominal 3 ng/mL (LQC)): −0.43% | Mean (measured concentration, stability) ([4]; nominal 30 ng/mL (MQC)): 29.34 | RE (stability) ([4]; nominal 30 ng/mL (MQC)): −2.24% | Mean (measured concentration, stability) ([4]; nominal 270 ng/mL (HQC)): 271.92 | RE (stability) ([4]; nominal 270 ng/mL (HQC)): 0.24% | Mean (measured concentration, stability) ([5]; nominal 1 ng/mL (LLOQ)): 1.14 | RE (stability) ([5]; nominal 1 ng/mL (LLOQ)): 10.47% | Mean (measured concentration, stability) ([5]; nominal 3 ng/mL (LQC)): 3.02 | RE (stability) ([5]; nominal 3 ng/mL (LQC)): 0.07% | Mean (measured concentration, stability) ([5]; nominal 30 ng/mL (MQC)): 28.84 | RE (stability) ([5]; nominal 30 ng/mL (MQC)): −3.85% | Mean (measured concentration, stability) ([5]; nominal 270 ng/mL (HQC)): 269.25 | RE (stability) ([5]; nominal 270 ng/mL (HQC)): −0.27% | Mean (measured concentration, stability) ([6]; nominal 1 ng/mL (LLOQ)): 1.1 | RE (stability) ([6]; nominal 1 ng/mL (LLOQ)): 10.68% | Mean (measured concentration, stability) ([6]; nominal 3 ng/mL (LQC)): 2.91 | RE (stability) ([6]; nominal 3 ng/mL (LQC)): 0.14% | Mean (measured concentration, stability) ([6]; nominal 30 ng/mL (MQC)): 30.08 | RE (stability) ([6]; nominal 30 ng/mL (MQC)): −2.18% | Mean (measured concentration, stability) ([6]; nominal 270 ng/mL (HQC)): 269.97 | RE (stability) ([6]; nominal 270 ng/mL (HQC)): 0.71% | Mean (measured concentration, stability) ([8]; nominal 1 ng/mL (LLOQ)): 1.04 | RE (stability) ([8]; nominal 1 ng/mL (LLOQ)): 7.21% | Mean (measured concentration, stability) ([8]; nominal 3 ng/mL (LQC)): 2.96 | RE (stability) ([8]; nominal 3 ng/mL (LQC)): −1.01% | Mean (measured concentration, stability) ([8]; nominal 30 ng/mL (MQC)): 29.32 | RE (stability) ([8]; nominal 30 ng/mL (MQC)): −2.3% | Mean (measured concentration, stability) ([8]; nominal 270 ng/mL (HQC)): 279.56 | RE (stability) ([8]; nominal 270 ng/mL (HQC)): 0.58% | Mean (measured concentration, stability) ([10]; nominal 1 ng/mL (LLOQ)): 1.07 | RE (stability) ([10]; nominal 1 ng/mL (LLOQ)): 7.15% | Mean (measured concentration, stability) ([10]; nominal 3 ng/mL (LQC)): 2.96 | RE (stability) ([10]; nominal 3 ng/mL (LQC)): −1.11% | Mean (measured concentration, stability) ([10]; nominal 30 ng/mL (MQC)): 29.31 | RE (stability) ([10]; nominal 30 ng/mL (MQC)): −2.7% | Mean (measured concentration, stability) ([10]; nominal 270 ng/mL (HQC)): 271.88 | RE (stability) ([10]; nominal 270 ng/mL (HQC)): 0.69%
SMILES: C=CC(=O)Nc1cc(Nc2nccc(-c3cn(C)c4ccccc34)n2)c(OC)cc1N(C)CCN(C)C [Osimertinib]
Degradation at RT [2]: rapid degradation | Greater potency toward mutated EGFR/T790M than wild-type EGFR [7]: 200 × | Metabolizing enzyme [9]: principally metabolized by cytochrome P450 (CYP3A4)
